Experimental data: ChEMBL document CHEMBL3045743, “Synthesis and herbicidal activity of isoindoline-1,3-dione substituted benzoxazinone derivatives containing a carboxylic ester group” (J Agric Food Chem, 2009); call rule not given here

Assays:
[1] = tested on: Brassica rapa subsp. oleifera; test: Phytotoxicity against Brassica rapa subsp. oleifera assessed as growth inhibition at 75 g.a.i/ha pre-emergent application measured after 15 days by greenhouse crop selectivity assay; assay type: functional; conditions: pre-emergence, 360 h, read-out: GI
In short: (§1)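 Pot-grown crop in greenhouse clay soil (pH 6.5, 1.7% organic matter, 37.5% clay, CEC 12.9 cmol/kg). Stock diluted with water and applied pre-emergence at 300, 150, 75 or 37.5 g a.i./ha. Cultivated 15 days, then phytotoxicity scored visually as % growth inhibition versus untreated controls. Triplicate treatments, averaged.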

Setaria viridis [2] = test: Post-emergence herbicidal activity against Setaria viridis (green foxtail) assessed as growth inhibition at 37.5 g.a.i./ha applied at one-leaf stage measured after 15 days; assay type: functional; conditions: 360 h, read-out: GI
In short: (§2)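 Pot-grown weeds sown 5 mm deep in greenhouse clay soil (pH 6.5, 1.7% organic matter, CEC 12.9 cmol/kg) at 22-25 °C. Stock diluted with water and sprayed post-emergence: dicots at 2-leaf stage, monocots at 1-leaf stage. Untreated and DMF solvent controls were included. % growth inhibition was scored visually versus untreated controls after 15 days. Triplicates averaged.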

Chenopodium album [3] = test: Pre-emergence herbicidal activity against Chenopodium album assessed as growth inhibition at 75 g.a.i./ha applied 24 hr after seeds were sown measured after 15 days; assay type: functional; conditions: read-out: GI
In short: (§3)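 Weeds sown 5 mm deep in pots of greenhouse clay soil (pH 6.5, 37.5% clay, CEC 12.9 cmol/kg) and grown at 22-25 °C. Water-diluted formulation was applied pre-emergence 24 h after sowing. Untreated and DMF solvent controls were included. Growth inhibition was visually rated in % against untreated controls after 15 days, as the mean of triplicates.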

Zea mays [4] = test: Phytotoxicity against Zea mays (maize) assessed as growth inhibition at 150 g.a.i/ha pre-emergent application measured after 15 days by greenhouse crop selectivity assay; assay type: organism-based; conditions: in vivo, other, 360 h
In short: (§4)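 Pre-emergence greenhouse crop selectivity test on pot-grown plants in clay soil (pH 6.5, 1.7% organic matter, 37.5% clay, CEC 12.9 cmol/kg). Stock solutions were diluted with water and applied at 300, 150, 75 or 37.5 g a.i./ha, in triplicate. After 15 days, phytotoxicity was scored visually against untreated controls as % crop growth inhibition, averaged over the triplicates.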

Gossypium = test: Phytotoxicity against Gossypium (cotton) assessed as growth inhibition at 75 g.a.i/ha pre-emergent application measured after 15 days by greenhouse crop selectivity assay; assay type: organism-based; conditions: in vivo, other, 360 h; in short: as §4
Arachis hypogaea [5] = test: Phytotoxicity against Arachis hypogaea (peanut) assessed as growth inhibition at 300 g.a.i/ha pre-emergent application measured after 15 days by greenhouse crop selectivity assay; assay type: organism-based; conditions: in vivo, other, 360 h; in short: as §4
Digitaria sanguinalis = test: Post-emergence herbicidal activity against Digitaria sanguinalis (hairy crabgrass) assessed as growth inhibition at 7.5 g.a.i./ha applied at one-leaf stage measured after 15 days; assay type: functional; conditions: 360 h, read-out: GI; in short: as §2
Echinochloa crus-galli [6] = test: Post-emergence herbicidal activity against Echinochloa crus-galli (barnyard grass) assessed as growth inhibition at 7.5 g.a.i./ha applied at one-leaf stage measured after 15 days; assay type: functional; conditions: 360 h, read-out: GI; in short: as §2
Echinochloa crus-galli [7] = test: Post-emergence herbicidal activity against Echinochloa crus-galli (barnyard grass) assessed as growth inhibition at 15 g.a.i./ha applied at one-leaf stage measured after 15 days; assay type: functional; conditions: 360 h, read-out: GI; in short: as §2
[8] = tested on: Brassica rapa subsp. oleifera; test: Phytotoxicity against Brassica rapa subsp. oleifera assessed as growth inhibition at 7.5 to 60 g.a.i/ha post-emergent application measured after 15 days by greenhouse crop selectivity assay; assay type: organism-based; conditions: in vivo, other, 360 h
In short: (§5)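 Postemergence crop selectivity test on pot-grown plants in a greenhouse, in clay soil (pH 6.5, 1.7% organic matter, CEC 12.9 cmol/kg). Stock was diluted with water and sprayed at 60, 30, 15 or 7.5 g a.i./ha, in triplicate. Growth inhibition was rated visually against untreated controls after 15 days and given as the triplicate mean percentage.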

Glycine max [9] = test: Phytotoxicity against Glycine max (soybean) assessed as growth inhibition at 300 g.a.i/ha pre-emergent application measured after 15 days by greenhouse crop selectivity assay; assay type: organism-based; conditions: in vivo, other, 360 h; in short: as §4
Amaranthus spinosus = test: Post-emergence herbicidal activity against Amaranthus spinosus assessed as growth inhibition at 7.5 g.a.i./ha applied at two-leaf stage measured after 15 days; assay type: functional; conditions: 360 h, read-out: GI; in short: as §2
Setaria viridis [10] = test: Post-emergence herbicidal activity against Setaria viridis (green foxtail) assessed as growth inhibition at 15 g.a.i./ha applied at one-leaf stage measured after 15 days; assay type: functional; conditions: 360 h, read-out: GI; in short: as §2
Abutilon theophrasti [11] = test: Post-emergence herbicidal activity against Abutilon theophrasti (velvetleaf) assessed as growth inhibition at 15 g.a.i./ha applied at two-leaf stage measured after 15 days; assay type: functional; conditions: 360 h, read-out: GI; in short: as §2
Zea mays [12] = test: Phytotoxicity against Zea mays (maize) assessed as growth inhibition at 75 g.a.i/ha pre-emergent application measured after 15 days by greenhouse crop selectivity assay; assay type: organism-based; conditions: in vivo, other, 360 h; in short: as §4
Echinochloa crus-galli [13] = test: Post-emergence herbicidal activity against Echinochloa crus-galli (barnyard grass) assessed as growth inhibition at 75 g.a.i./ha applied at one-leaf stage measured after 15 days; assay type: functional; conditions: 360 h, read-out: GI; in short: as §2
Zea mays [14] = test: Phytotoxicity against Zea mays (maize) assessed as growth inhibition at 7.5 to 60 g.a.i/ha post-emergent application measured after 15 days by greenhouse crop selectivity assay; assay type: organism-based; conditions: in vivo, other, 360 h; in short: as §5
Setaria viridis [15] = test: Pre-emergence herbicidal activity against Setaria viridis (green foxtail) assessed as growth inhibition at 37.5 g.a.i./ha applied 24 hr after seeds were sown measured after 15 days; assay type: functional; conditions: read-out: GI; in short: as §3
Chenopodium album [16] = test: Post-emergence herbicidal activity against Chenopodium album assessed as growth inhibition at 15 g.a.i./ha applied at two-leaf stage measured after 15 days; assay type: functional; conditions: 360 h, read-out: GI; in short: as §2
Abutilon theophrasti [17] = test: Pre-emergence herbicidal activity against Abutilon theophrasti (velvetleaf) assessed as growth inhibition at 75 g.a.i./ha applied 24 hr after seeds were sown measured after 15 days; assay type: functional; conditions: read-out: GI; in short: as §3
Abutilon theophrasti [18] = test: Post-emergence herbicidal activity against Abutilon theophrasti (velvetleaf) assessed as growth inhibition at 7.5 g.a.i./ha applied at two-leaf stage measured after 15 days; assay type: functional; conditions: 360 h, read-out: GI; in short: as §2
[19] = tested on: Brassica rapa subsp. oleifera; test: Phytotoxicity against Brassica rapa subsp. oleifera assessed as growth inhibition at 37.5 g.a.i/ha pre-emergent application measured after 15 days by greenhouse crop selectivity assay; assay type: functional; conditions: pre-emergence, 360 h, read-out: GI; in short: as §1
[20] = Phytotoxicity against Oryza sativa (rice) assessed as growth inhibition at 150 g.a.i/ha pre-emergent application measured after 15 days by greenhouse crop selectivity assay; assay type: organism-based, L.; conditions: in vivo, read-out: GI; in short: as §4
Triticum aestivum = test: Phytotoxicity against Triticum aestivum (wheat) assessed as growth inhibition at 7.5 to 60 g.a.i/ha post-emergent application measured after 15 days by greenhouse crop selectivity assay; assay type: organism-based; conditions: in vivo, other, 360 h; in short: as §5
Abutilon theophrasti [21] = test: Post-emergence herbicidal activity against Abutilon theophrasti (velvetleaf) assessed as growth inhibition at 37.5 g.a.i./ha applied at two-leaf stage measured after 15 days; assay type: functional; conditions: 360 h, read-out: GI; in short: as §2
Glycine max [22] = test: Phytotoxicity against Glycine max (soybean) assessed as growth inhibition at 75 g.a.i/ha pre-emergent application measured after 15 days by greenhouse crop selectivity assay; assay type: organism-based; conditions: in vivo, other, 360 h; in short: as §4
Arachis hypogaea [23] = test: Phytotoxicity against Arachis hypogaea (peanut) assessed as growth inhibition at 150 g.a.i/ha pre-emergent application measured after 15 days by greenhouse crop selectivity assay; assay type: organism-based; conditions: in vivo, other, 360 h; in short: as §4
Zea mays [24] = test: Phytotoxicity against Zea mays (maize) assessed as growth inhibition at 37.5 g.a.i/ha pre-emergent application measured after 15 days by greenhouse crop selectivity assay; assay type: organism-based; conditions: in vivo, other, 360 h; in short: as §4
[25] = Phytotoxicity against Oryza sativa (rice) assessed as growth inhibition at 37.5 g.a.i/ha pre-emergent application measured after 15 days by greenhouse crop selectivity assay; assay type: organism-based, L.; conditions: in vivo, 37.5 g.a.i/ha, read-out: GI; in short: as §4

| SMILES | inhibition of growth at 75 g/ha [1] | inhibition of growth at 37.5 g/ha (Setaria viridis [2]) | inhibition of growth at 75 g/ha (Chenopodium album [3]) | growth inhibition (GI) (Gossypium) | growth inhibition (GI) (Arachis hypogaea [5]) | inhibition of growth at 7.5 g/ha (Digitaria sanguinalis) | inhibition of growth at 7.5 g/ha (Echinochloa crus-galli [6]) | inhibition of growth at 15 g/ha (Echinochloa crus-galli [7]) | Activity [8] | inhibition of growth at 7.5 g/ha (Amaranthus spinosus) | inhibition of growth at 15 g/ha (Setaria viridis [10]) | inhibition of growth at 15 g/ha (Abutilon theophrasti [11]) | inhibition of growth at 75 g/ha (Echinochloa crus-galli [13]) | Activity (Zea mays [14]) | inhibition of growth at 37.5 g/ha (Setaria viridis [15]) | inhibition of growth at 15 g/ha (Chenopodium album [16]) | inhibition of growth at 75 g/ha (Abutilon theophrasti [17]) | inhibition of growth at 7.5 g/ha (Abutilon theophrasti [18]) | inhibition of growth at 37.5 g/ha [19] | inhibition at 360 h [20] | further results |
| --- | --- | --- | --- | --- | --- | --- | --- | --- | --- | --- | --- | --- | --- | --- | --- | --- | --- | --- | --- | --- | --- |
| CCOC(=O)C(CC)N1C(=O)C(C)Oc2cc(F)c(N3C(=O)C4=C(CCCC4)C3=O)cc21 (stereo unspecified) | > 10% | 70% | > 80% | Not Active | Not Active | 40% | 0% | 0% | Toxic | 100% | 30% | 100% | > 80% | Toxic | 0% | 100% | > 80% | 100% | > 10% | > 10% | growth inhibition (GI) (Zea mays [4]): Not Active; growth inhibition (GI) (Glycine max [9]): Not Active; growth inhibition (GI) (Zea mays [12]): Not Active; Activity (Triticum aestivum): Toxic; inhibition of growth at 37.5 g/ha (Abutilon theophrasti [21]): 100%; growth inhibition (GI) (Glycine max [22]): Not Active; growth inhibition (GI) (Arachis hypogaea [23]): Not Active; growth inhibition (GI) (Zea mays [24]): Not Active |
| CCOC(=O)C(C)N1C(=O)C(C)Oc2cc(F)c(N3C(=O)C4=C(CCCC4)C3=O)cc21 (stereo unspecified) | > 10% | 50% | > 80% | Not Active | Not Active | 20% | 10% | 30% | Toxic | 100% | 30% | 100% | > 80% | Toxic | 60% | 100% | > 80% | 100% | > 10% | > 10% | growth inhibition (GI) (Zea mays [4]): Not Active; growth inhibition (GI) (Glycine max [9]): Not Active; growth inhibition (GI) (Zea mays [12]): Not Active; inhibition at 360 h [25]: > 10%; Activity (Triticum aestivum): Toxic; inhibition of growth at 37.5 g/ha (Abutilon theophrasti [21]): 100%; growth inhibition (GI) (Glycine max [22]): Not Active; growth inhibition (GI) (Arachis hypogaea [23]): Not Active; growth inhibition (GI) (Zea mays [24]): Not Active |
| COC(=O)C(C)N1C(=O)C(C)Oc2cc(F)c(N3C(=O)C4=C(CCCC4)C3=O)cc21 (stereo unspecified) | > 10% | 80% | > 80% | Not Active | Not Active | 10% | 10% | 30% | Toxic | 100% | 50% | 100% | > 80% | Toxic | 80% | 100% | > 80% | 100% | > 10% | > 10% | growth inhibition (GI) (Zea mays [4]): Not Active; growth inhibition (GI) (Glycine max [9]): Not Active; growth inhibition (GI) (Zea mays [12]): Not Active; inhibition at 360 h [25]: > 10%; Activity (Triticum aestivum): Toxic; inhibition of growth at 37.5 g/ha (Abutilon theophrasti [21]): 100%; growth inhibition (GI) (Glycine max [22]): Not Active; growth inhibition (GI) (Arachis hypogaea [23]): Not Active; growth inhibition (GI) (Zea mays [24]): Not Active |
| C#CCN1C(=O)COc2cc(F)c(N3C(=O)C4=C(CCCC4)C3=O)cc21 [FLUMIOXAZIN] | > 10% | 95% | > 80% | Not Active | Not Active | 80% | 50% | 70% | Toxic | 100% | 90% | 100% | > 80% | Toxic | 80% | 100% | > 80% | 100% | > 10% | > 10% | inhibition at 360 h [25]: > 10%; Activity (Triticum aestivum): Toxic; inhibition of growth at 37.5 g/ha (Abutilon theophrasti [21]): 100%; growth inhibition (GI) (Arachis hypogaea [23]): Not Active; growth inhibition (GI) (Zea mays [24]): Not Active |
